Test results published in ChEMBL document CHEMBL4038336 (J Med Chem, 2017).
Activity calls are given as the source filed them.

What was measured:
[1] = Half life in swine brain at 10 uM after 30 to 60 mins by LC-MS/MS analysis; type: ADME, tissue-based, Sus scrofa; details: pig
How it was run: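 Prodrugs at 10 µM spiked into swine brain homogenate (1% w/v) and incubated at 37 °C with orbital shaking. Triplicate aliquots were taken at 0, 30 and 60 min and quenched with ice-cold acetonitrile containing losartan IS. Prodrug was measured by LC-MS/MS as the analyte/IS peak-area ratio. t1/2 = 0.693/Kel, with Kel the slope of ln % remaining versus time.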

[2] = Ratio of total drug level in swine brain to plasma at 1.6 mg/kg, iv infusion via saphenous vein after 60 mins by LC-MS/MS analysis; type: ADME, organism-based, Sus scrofa; details: pig, read-out: BPR
How it was run: (§1)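 Terminal swine study using the same 1 h iv dosing, 1.6 mg/kg DON or molar equivalent (n = 2/dose). Animals were euthanized with pentobarbital/phenytoin at 60 min postinfusion. Plasma and full-thickness frontal cortex were collected. DON was quantified by LC-MS/MS after methanol extraction with glutamate-d5 IS and dabsyl chloride derivatization. Values are mean ± SEM.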

[3] = Total drug uptake in swine cerebrospinal fluid at 1.6 mg/kg, iv infusion via saphenous vein after 60 mins by LC-MS/MS analysis; type: ADME, organism-based, Sus scrofa; details: pig, read-out: Drug uptake
How it was run: (§2)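 Swine received DON 1.6 mg/kg or molar-equivalent prodrug by 1 h iv saphenous infusion in saline/5% ethanol/5% Tween 80 (n = 1/dose). Plasma was sampled via jugular catheter. CSF was taken from the cisterna magna at 60 min postdose. DON was methanol-extracted, dabsyl-derivatized and quantified by LC-MS/MS.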

[4] = Fraction unbound in swine brain at 1.6 mg/kg, iv infusion via saphenous vein after 60 min post-infusion by LC-MS/MS analysis; type: ADME, organism-based, Sus scrofa; details: pig, in vivo, 1 h
Plasma [5] = experiment: Unbound plasma concentration in swine at 1.6 mg/kg, iv infusion via saphenous vein after 60 mins by LC-MS/MS analysis; type: ADME, organism-based, Sus scrofa; details: pig, in vivo, 1 h
How it was run: (§3)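 Swine, n = 2/dose. Dosing was iv infusion over 1 h (1.6 mg/kg or molar equivalent), with brain and plasma taken 60 min post-infusion and totals measured by LC–MS/MS after dabsyl derivatisation. Free levels were calculated from the totals using ultrafiltration-derived bound fractions for brain and plasma (10 µM, 37 °C, 30 min).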

[6] = Unbound drug level in swine brain at 1.6 mg/kg, iv infusion via saphenous vein after 60 mins by LC-MS/MS analysis; type: ADME, organism-based, Sus scrofa; details: pig, in vivo, 1 h; how it was run: as §3
[7] = Ratio of total drug level in swine cerebrospinal fluid to plasma at 1.6 mg/kg, iv infusion via saphenous vein after 60 mins by LC-MS/MS analysis; type: ADME, organism-based, Sus scrofa, CSF/Plasma; details: pig; how it was run: as §2
[8] = Ratio of total drug level in swine cerebrospinal fluid to unbound plasma concentration in swine at 1.6 mg/kg, iv infusion via saphenous vein after 60 mins by LC-MS/MS analysis; type: ADME, organism-based, Sus scrofa; details: pig, in vivo, 1 h
[9] = Total plasma concentration in swine at 1.6 mg/kg, iv infusion via saphenous vein after 60 mins by LC-MS/MS analysis; type: ADME, organism-based, Sus scrofa; details: pig; how it was run: as §1
[10] = Ratio of unbound drug level in swine brain to plasma at 1.6 mg/kg, iv infusion via saphenous vein after 60 mins by LC-MS/MS analysis; type: ADME, organism-based, Sus scrofa; details: pig
How it was run: (§4)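 Free DON was derived from total swine brain and plasma levels at 60 min after 1.6 mg/kg-equivalent iv infusion. Unbound fraction came from ultrafiltration: DON 10 µM spiked into swine plasma or brain homogenate, 30 min at 37 °C, centrifuged through a 30 kDa cut-off filter at 37 °C for 45 min. fu = Cu/Ct × 100 by LC-MS/MS.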

[11] = Ratio of total drug level in swine cerebrospinal fluid to unbound drug level in swine brain at 1.6 mg/kg, iv infusion via saphenous vein after 60 mins by LC-MS/MS analysis; type: ADME, organism-based, Sus scrofa; details: pig, in vivo, 1 h; how it was run: as §4
[12] = AUC (0 to t) in swine at 1.6 mg/kg, iv infusion via saphenous vein after 5 to 60 mins by LC-MS/MS analysis; type: ADME, organism-based, Sus scrofa; details: pig, in vivo
How it was run: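 DON (1.6 mg/kg) or molar-equivalent prodrug in sterile saline with 5% ethanol and 5% Tween 80, given as 1 h iv infusion via saphenous catheter to swine (n = 1/dose). Plasma from jugular central venous catheter at predose, 5, 15, 30, 45, 60 min. DON extracted with methanol plus glutamate-d5 IS, dabsyl chloride derivatized, quantified by LC-MS/MS; AUC0–t from plasma profile.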

[13] = Total drug uptake in swine brain at 1.6 mg/kg, iv infusion via saphenous vein after 60 mins by LC-MS/MS analysis; type: ADME, organism-based, Sus scrofa; details: pig, in vivo, 1 h
How it was run: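 Anaesthetised swine, n = 2/dose. Infusion iv via saphenous vein over 1 h at 1.6 mg/kg or molar equivalent, in saline with 5% ethanol and 5% Tween 80. Animals were euthanised 60 min post-infusion and frontal cortex sampled. Extraction used methanol with glutamate-d5, then dabsyl chloride derivatisation (pH 9.0, 60 °C, 15 min) and LC–QTOF-MS.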

Mus musculus [14] = experiment: (§5) Effect on latency to escape to visible platform in C57BL/6J mouse EcoHIV associated neurocognitive disorder model at 1 mg/kg, […] starting 1 day prior to EcoHIV infection and continuing every other day till day 30 measured after 30 days post infection by radial arm water maze test; type: organism-based; details: in vivo, 720 h
How it was run: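 Same mice, dosing and EcoHIV or sham inoculation as the maze study. After the hidden-platform radial arm water maze testing, latency to reach a visible platform in the same context was timed. This serves as a control for vision, motivation and swimming ability.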

Mus musculus [15] = experiment: Toxicity in EcoHIV-infected C57BL/6J mouse assessed as change in body weight at 1 mg/kg, […] starting 1 day prior to EcoHIV infection and continuing every other day till day 30 measured after 30 days post infection; type: organism-based; details: in vivo, 720 h
[16] = test system: Human immunodeficiency virus; experiment: Effect on EcoHIV viral DNA load in infected C57BL/6J mouse brain at 1 mg/kg, […] starting 1 day prior to EcoHIV infection and continuing every other day till day 30 measured after 30 days post infection by qPCR method; type: organism-based; details: in vivo, 720 h
Mus musculus [17] = experiment: Decrease in cognitive decline in C57BL/6J mouse EcoHIV associated neurocognitive disorder model assessed as decrease in number of errors across learning trial 1 to 4 and retention trial at 1 mg/kg, […] starting 1 day prior to EcoHIV infection and continuing every other day till day 30 measured after 30 days post infection by radial arm water maze test; type: functional, organism-based
How it was run: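 Male C57BL/6J mice, 5 weeks old, n = 8/group. Dosing was 1 mg/kg ip every other day, starting 1 day before ip EcoHIV (2 × 10^6 pg p24) or PBS sham, and continued through testing. From day 30 p.i., radial arm water maze: daily four 60 s learning trials, then a 60 s retention test after 30 min rest. Hidden platform arm rotated daily. Values are last-3-day averages.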

Plasma [18] = experiment: Protein binding in swine plasma at 10 uM after 30 mins by ultrafiltration method; type: ADME, cell-free, Sus scrofa; details: pig, 0.5 h
How it was run: (§6)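 Drug was spiked at 10 µM into swine plasma or swine brain homogenate and held 30 min at 37 °C. Samples were ultrafiltered (30 kDa cutoff) by centrifugation for 45 min at 37 °C, 1800g. Filtrate and unfiltered matrix were extracted and quantified by LC–MS/MS. Fraction unbound = Cu/Ct × 100.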

[19] = test system: Human immunodeficiency virus; experiment: Increase in EcoHIV viral DNA load in infected C57BL/6J mouse spleen at 1 mg/kg, […] starting 1 day prior to EcoHIV infection and continuing every other day till day 30 measured after 30 days post infection by qPCR method; type: organism-based; details: in vivo, 720 h
Mus musculus [20] = experiment: Toxicity in EcoHIV-infected C57BL/6J mouse assessed as change in motor function at 1 mg/kg, […] starting 1 day prior to EcoHIV infection and continuing every other day till day 30 measured after 30 days post infection; type: organism-based; details: in vivo, 720 h
[21] = Protein binding in swine brain at 10 uM after 30 mins by ultrafiltration method; type: ADME, tissue-based, Sus scrofa; details: pig, 0.5 h; how it was run: as §6
Mus musculus [22] = experiment: Toxicity in EcoHIV-infected C57BL/6J mouse assessed as diarrhea at 1 mg/kg, […] starting 1 day prior to EcoHIV infection and continuing every other day till day 30 measured after 30 days post infection; type: organism-based; details: in vivo, 720 h
Mus musculus [23] = experiment: as §5, with “Decrease in cognitive decline” for “Effect on latency to escape to visible platform”, “model assessed as decrease in latency to escape to hidden platform” for “model”; type: functional, organism-based
Mus musculus [24] = experiment: Toxicity in EcoHIV-infected C57BL/6J mouse assessed as change in visual impairment at 1 mg/kg, […] starting 1 day prior to EcoHIV infection and continuing every other day till day 30 measured after 30 days post infection; type: organism-based; details: in vivo, 720 h

Structure (SMILES)	half-life at 10 µM [1] [min]	AUC(0-t) [12] [µM·h]	concentration at 1 h [3] [µM]	Drug uptake(free) [4] [nmol/g]	Cp(f) (Plasma [5]) [µM]	Drug uptake(free) [6] [nmol/g]	Kp at 1 h [7]	concentration at 1 h [9] [µM]	Kp uu at 1 h [10]	Drug uptake [13] [nmol/g]	further results
CC(C)OC(=O)[C@H](CCC(=O)C=[N+]=[N-])NC(=O)OC(OC(=O)C(C)(C)C)c1ccccc1 (some centres not stated)	31	5.7	1.1	0.53	3.86	0.531	0.069	4.88	0.157	5.9	Kp at 1 h [2]: 1.38; Ratio [8]: 0.087; Ratio [11]: 2.07
CC(C)OC(=O)[C@H](CCC(=O)C=[N+]=[N-])NC(=O)OC(OC(=O)C(C)(C)C)C(C)C (mixture of isomers)	35										
[N-]=[N+]=CC(=O)CC[C@H](N)C(=O)O [6-DIAZO-5-OXO-L-NORLEUCINE]		29.9	0.252	0.46 to 0.531	32.5	0.464	0.005	41.2	0.017	5.15	Activity (Mus musculus [14]): Non-Toxic; Activity (Mus musculus [15]): Non-Toxic; Activity [16]: Non-Toxic; Activity (Mus musculus [17]): Active; PPB (Plasma [18]): 21%; Activity [19]: Toxic; Activity (Mus musculus [20]): Non-Toxic; PB [21]: 91%; Activity (Mus musculus [22]): Non-Toxic; Activity (Mus musculus [23]): Active; Activity (Mus musculus [24]): Non-Toxic

Second part, led by results:

half-life at 10 µM [1] [min]	AUC(0-t) [12] [µM·h]	Structure (SMILES)	concentration at 1 h [3] [µM]	Drug uptake(free) [4] [nmol/g]	Cp(f) (Plasma [5]) [µM]	Drug uptake(free) [6] [nmol/g]	Kp at 1 h [7]	concentration at 1 h [9] [µM]	Kp uu at 1 h [10]	Drug uptake [13] [nmol/g]	further results
291		CC(C)OC(=O)[C@H](CCC(=O)C=[N+]=[N-])NC(=O)OC(C)(C)OC(=O)C(C)(C)C									
75	8	CC(C)OC(=O)[C@H](CCC(=O)C=[N+]=[N-])NC(=O)O[C@H](C)OC(=O)C(C)(C)C									
